The text below walks through data of PMC10422018 (Molecular Therapy, 2023).

The test system of series [1] is 3T3-L1 adipocytes. The series is described as follows: Glycerol release from 3T3-L1 adipocytes treated with C26 CM. It is filed as cell-based, mouse. The settings on record: 24 h.
Series [2] can be described thus: Stability of the peptides in solution. The class given is physicochemical. To be noted: peptide in solution.
Series [3] relates to 3T3-L1 adipocytes. The series is described as follows: LPS-induced glycerol release from 3T3-L1 adipocytes. It is filed as cell-based, mouse. The settings on record: 0.5 µM or 5 µM, 1µg/ml LPS, 24 h. In a few lines:
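3T3-L1 preadipocytes were differentiated with 1 μg/mL insulin, 0.25 μM dexamethasone and 0.5 mM IBMX, then used 8–12 days post-differentiation. Glycerol was measured with a glycerol kit, either directly in culture medium or in Krebs-Ringer buffer (3% BSA, 5 mM glucose) collected over 2 h after a 1 h preincubation. Experiments were repeated at least 2–3 times, each with n ≥3 technical replicates.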

Turning to `NC(=O)c1ncn([C@@H]2O[C@H](COP(=O)(O)O)[C@@H](O)[C@H]2O)c1N` [AICAR, 5-aminoimidazole-4-carboxamide ribonucleotide], the “C26 CM-induced glycerol release” value in the series with 3T3-L1 adipocytes [1] (indicated concentrations of AICAR) is on record as “reduced C26 CM-induced glycerol release at higher doses”. In the case of `C#CC[C@H](NC(=O)[C@H](CCCCN)NC(=O)[C@H](CCCCN)NC(=O)[C@H](Cc1c[nH]c2ccccc12)NC(=O)[C@H](CCCCN)NC(=O)[C@H](CCSC)NC(=O)[C@H](CCCNC(=N)N)NC(=O)[C@H](CCCNC(=N)N)NC(=O)[C@H](CC(N)=O)NC(=O)[C@H](CCC(N)=O)NC(=O)[C@H](Cc1ccccc1)NC(=O)[C@H](Cc1c[nH]c2ccccc12)NC(=O)[C@@H](NC(=O)[C@H](CCCCN)NC(=O)[C@@H](NC(=O)[C@H](CCC(N)=O)NC(=O)[C@@H](N)CCCNC(=N)N)[C@@H](C)CC)[C@@H](C)CC)C(=O)N[C@@H](CC(N)=O)C(=O)N[C@@H](Cc1c[nH]cn1)C(=O)N[C@H](C(=O)N[C@@H](CCSC)C(=O)N[C@@H](CC(C)C)C(=O)N[C@@H](CC(N)=O)C(=O)N[C@@H](Cc1c[nH]cn1)C(=O)N[C@@H](CC(C)C)C(=O)N[C@@H](Cc1ccc(O)cc1)C(=O)N[C@@H](C)C(=O)N[C@@H](CC(C)C)C(=O)N[C@@H](CO)C(=O)N[C@H](C(=O)N[C@@H](CCCCN)C(=O)N[C@@H](CC(=O)O)C(=O)NCC(=O)N[C@H](C(N)=O)C(C)C)[C@@H](C)CC)C(C)C` [Pen-X-ACIP], the “Degradation products in mass spectrometry” value in series [2] is on record as “No degradation products were detected”.

As for MK8722, the “C26 CM-induced lipolysis (glycerol release)” value in the series with 3T3-L1 adipocytes [1] (0.5 µM or 5 µM) is recorded as “reduced C26 CM-induced lipolysis dose dependently”. Further, in the series on 3T3-L1 adipocytes [3], the LPS-induced glycerol release entry is listed as “inhibited”.
